In ChEMBL document CHEMBL4011603, “Synthesis of clarithromycin ketolides chemically modified at the unreactive C10-methyl group” (2017) one finds MIC data, which are given here for nine compounds.

In assay [1] the test system is Staphylococcus aureus. Description: Antibacterial activity against macrolide-resistant Staphylococcus aureus BAA976 expressing mef gene by broth microdilution method. Type of assay: functional. An outline of the steps:
(§1)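 Standard broth microdilution for MIC against respiratory-pathogen strains, reported in μg/mL, with clarithromycin included as the reference macrolide.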
On the technique in general: In broth dilution the organism is exposed to a series of concentrations in liquid medium.

Assay [2] deals with Staphylococcus aureus. Kind of assay: Antibacterial activity against constitutively macrolides/lincosamides/streptogramines-resistant Staphylococcus aureus ND048910 expressing erm gene by broth microdilution method. Type of assay: functional. In short, it runs like this:
as §1

The test system of assay [3] is Staphylococcus aureus. Kind of assay: Antibacterial activity against Staphylococcus aureus ATCC 29213 by broth microdilution method. Type of assay: functional. An outline of the steps:
(§2)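 Standard broth microdilution; the endpoint is the minimal inhibitory concentration, reported in μg/mL. Clarithromycin is the reference macrolide. Strains are respiratory-pathogen isolates of S. pneumoniae and S. aureus.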

Assay [4] deals with Streptococcus pneumoniae. Kind of assay: Antibacterial activity against macrolide-resistant Streptococcus pneumoniae BAA1402 expressing mef gene by broth microdilution method. The assay is classed as functional. An outline of the steps:
as §1

Assay [5] concerns Staphylococcus aureus. Description: Antibacterial activity against inducibly macrolides/lincosamides/streptogramines-resistant Staphylococcus aureus BAA977 expressing erm gene by broth microdilution method. The assay is classed as functional. In short, it runs like this:
as §1

Assay [6] concerns Streptococcus pneumoniae. Kind of assay: Antibacterial activity against macrolides/lincosamides/streptogramines-resistant Streptococcus pneumoniae BAA1407 expressing mef and erm genes by broth microdilution method.
Assay [7] has as its system Streptococcus pneumoniae. Description: Antibacterial activity against Streptococcus pneumoniae ATCC 4961 by broth microdilution method. Type of assay: functional. In short, it runs like this: as §2
For assay [8], the system named is Streptococcus pneumoniae. Description: Antibacterial activity against macrolides/lincosamides/streptogramines resistant Streptococcus pneumoniae 3914 by broth microdilution method. Type of assay: functional. In short, it runs like this: as §1

Converted amounts (≈) assume the structure as drawn.

As a reminder, the MIC is the least concentration at which growth counts as inhibited. A lower MIC goes with greater potency. As for `CC[C@H]1OC(=O)[C@H](C)C(=O)[C@H](C)[C@@H](O[C@@H]2O[C@H](C)C[C@H](N(C)C)[C@H]2OC(C)=O)[C@](C)(OC)C[C@@H](C)C(=O)[C@]2(CC=NN2)[C@H]2NC(=O)O[C@]12C`, the MIC was 2 µg/mL (≈ 2.88 µM) with Staphylococcus aureus [1]; greater than 128 µg/mL against Staphylococcus aureus [2]; 2 µg/mL (≈ 2.88 µM) with Staphylococcus aureus [3]; 0.25 µg/mL (≈ 0.36 µM) against Streptococcus pneumoniae [4]; 2 µg/mL (≈ 2.88 µM) against Staphylococcus aureus [5]; 64 µg/mL (≈ 92.1 µM) in the assay on Streptococcus pneumoniae [6]. For the same compound, the MIC was found to be 0.06 µg/mL (≈ 0.0864 µM) in the assay on Streptococcus pneumoniae [7] and 16 µg/mL (≈ 23 µM) against Streptococcus pneumoniae [8].
`CC[C@H]1OC(=O)[C@H](C)C(=O)[C@H](C)[C@@H](O[C@@H]2O[C@H](C)C[C@H](N(C)C)[C@H]2O)[C@](C)(OC)C[C@@H](C)C(=O)[C@H](CNCc2ccccc2)[C@H]2N(C)C(=O)O[C@]12C`: the MIC with Staphylococcus aureus [1] was 32 µg/mL (≈ 43.7 µM); in the assay with Staphylococcus aureus [2], greater than 64 µg/mL; with Staphylococcus aureus [3], 16 µg/mL (≈ 21.9 µM); against Streptococcus pneumoniae [4], 1 µg/mL (≈ 1.37 µM); against Staphylococcus aureus [5] it was 16 µg/mL (≈ 21.9 µM); with Streptococcus pneumoniae [6], 64 µg/mL (≈ 87.4 µM). Besides, the MIC is 0.25 µg/mL (≈ 0.342 µM) against Streptococcus pneumoniae [7] and less than 128 µg/mL with Streptococcus pneumoniae [8].
Consider `CC[C@H]1OC(=O)[C@H](C)C(=O)[C@H](C)[C@@H](O[C@@H]2O[C@H](C)C[C@H](N(C)C)[C@H]2OC(C)=O)[C@](C)(OC)C[C@@H](C)C(=O)[C@H](CNCc2ccccc2)[C@H]2NC(=O)O[C@@]21C`, for which the MIC in the assay with Staphylococcus aureus [1] was 0.5 µg/mL (≈ 0.658 µM); with Staphylococcus aureus [2], greater than 64 µg/mL; with Staphylococcus aureus [3], 0.25 µg/mL (≈ 0.329 µM); against Streptococcus pneumoniae [4] it was less than 0.0072 µg/mL; in the assay on Staphylococcus aureus [5] it was 1 µg/mL (≈ 1.32 µM); against Streptococcus pneumoniae [7] it was less than 0.007 µg/mL. In the assay with Streptococcus pneumoniae [8], this compound gave an MIC of 64 µg/mL (≈ 84.2 µM).
With `CCOC(=O)C(C[C@H]1C(=O)[C@H](C)C[C@@](C)(OC)[C@H](O[C@@H]2O[C@H](C)C[C@H](N(C)C)[C@H]2OC(C)=O)[C@@H](C)C(=O)[C@@H](C)C(=O)O[C@H](CC)[C@@]2(C)OC(=O)N[C@H]12)C(=O)OCC`, the MIC with Staphylococcus aureus [1] was 0.5 µg/mL (≈ 0.615 µM); with Staphylococcus aureus [2], greater than 128 µg/mL; in the assay on Staphylococcus aureus [3], 0.25 µg/mL (≈ 0.308 µM); with Streptococcus pneumoniae [4], 0.125 µg/mL (≈ 0.154 µM); in the assay on Staphylococcus aureus [5] it was 0.5 µg/mL (≈ 0.615 µM); with Streptococcus pneumoniae [6], 128 µg/mL (≈ 157 µM). The MIC in the assay with Streptococcus pneumoniae [7] turned out to be 0.06 µg/mL (≈ 0.0738 µM); with Streptococcus pneumoniae [8], 4 µg/mL (≈ 4.92 µM).
Turning to `C=C1C(=O)[C@H](C)C[C@@](C)(OC)[C@H](O[C@@H]2O[C@H](C)C[C@H](N(C)C)[C@H]2OC(C)=O)[C@@H](C)C(=O)[C@@H](C)C(=O)O[C@H](CC)[C@@]2(C)OC(=O)N(Cc3ccccc3)[C@H]12`, the MIC against Staphylococcus aureus [1] was 2 µg/mL (≈ 2.69 µM); with Staphylococcus aureus [2], 64 µg/mL (≈ 86.1 µM); against Staphylococcus aureus [3], 1 µg/mL (≈ 1.35 µM); with Streptococcus pneumoniae [4] it was 0.125 µg/mL (≈ 0.168 µM); in the assay with Staphylococcus aureus [5], 2 µg/mL (≈ 2.69 µM); in the assay with Streptococcus pneumoniae [6], 64 µg/mL (≈ 86.1 µM). The values for the MIC against Streptococcus pneumoniae [7] and in the assay on Streptococcus pneumoniae [8] were less than 0.07 µg/mL and 2 µg/mL (≈ 2.69 µM), respectively.
In the case of `CC[C@H]1OC(=O)[C@H](C)C(=O)[C@H](C)[C@@H](O[C@@H]2O[C@H](C)C[C@H](N(C)C)[C@H]2OC(C)=O)[C@](C)(OC)C[C@@H](C)C(=O)[C@H](CNCc2cccnc2)[C@H]2NC(=O)O[C@@]21C`, the MIC is 2 µg/mL (≈ 2.63 µM) in the assay on Staphylococcus aureus [1]; greater than 64 µg/mL against Staphylococcus aureus [2]; 1 µg/mL (≈ 1.31 µM) against Staphylococcus aureus [3]; 0.06 µg/mL (≈ 0.0789 µM) in the assay on Streptococcus pneumoniae [4]; 4 µg/mL (≈ 5.26 µM) in the assay with Staphylococcus aureus [5]; 64 µg/mL (≈ 84.1 µM) against Streptococcus pneumoniae [6]. The MIC was determined as 0.015 µg/mL (≈ 0.0197 µM) against Streptococcus pneumoniae [7] and 4 µg/mL (≈ 5.26 µM) in the assay with Streptococcus pneumoniae [8].
Turning to `CC[C@H]1OC(=O)[C@H](C)[C@@H](O)[C@H](C)[C@@H](O[C@@H]2O[C@H](C)C[C@H](N(C)C)[C@H]2OC(C)=O)[C@](C)(OC)C[C@@H](C)C(=O)/C(Cc2ccccc2)=C/[C@]1(C)O`, the MIC was 16 µg/mL (≈ 23.2 µM) in the assay on Staphylococcus aureus [1]; greater than 64 µg/mL in the assay with Staphylococcus aureus [2]; 16 µg/mL (≈ 23.2 µM) in the assay on Staphylococcus aureus [3]; 0.5 µg/mL (≈ 0.725 µM) in the assay on Streptococcus pneumoniae [4]; 32 µg/mL (≈ 46.4 µM) against Staphylococcus aureus [5]; greater than 64 µg/mL in the assay with Streptococcus pneumoniae [6]. Moreover, the MIC against Streptococcus pneumoniae [7] was found to be 0.25 µg/mL (≈ 0.362 µM); in the assay with Streptococcus pneumoniae [8], 64 µg/mL (≈ 92.8 µM).
`C=C1C(=O)[C@H](C)C[C@@](C)(OC)[C@H](O[C@@H]2O[C@H](C)C[C@H](N(C)C)[C@H]2OC(C)=O)[C@@H](C)C(=O)[C@@H](C)C(=O)O[C@H](CC)[C@@]2(C)OC(=O)N[C@H]12`: the MIC is 64 µg/mL (≈ 98 µM) in the assay on Staphylococcus aureus [1]; greater than 64 µg/mL in the assay on Staphylococcus aureus [2]; 32 µg/mL (≈ 49 µM) against Staphylococcus aureus [3]; 2 µg/mL (≈ 3.06 µM) against Streptococcus pneumoniae [4]; 64 µg/mL (≈ 98 µM) in the assay with Staphylococcus aureus [5]; greater than 64 µg/mL in the assay with Streptococcus pneumoniae [6]. For the same compound, the MIC in the assay with Streptococcus pneumoniae [7] worked out at 1 µg/mL (≈ 1.53 µM); against Streptococcus pneumoniae [8], 128 µg/mL (≈ 196 µM).
`CC[C@H]1OC(=O)[C@H](C)[C@@H](O[C@H]2C[C@@](C)(OC)[C@@H](O)[C@H](C)O2)[C@H](C)[C@@H](O[C@@H]2O[C@H](C)C[C@H](N(C)C)[C@H]2O)[C@](C)(OC)C[C@@H](C)C(=O)[C@H](C)[C@@H](O)[C@]1(C)O` [CLARITHROMYCIN]: the MIC against Staphylococcus aureus [1] is 64 µg/mL (≈ 85.6 µM); in the assay on Staphylococcus aureus [2], greater than 64 µg/mL; in the assay on Staphylococcus aureus [3], 0.125 µg/mL (≈ 0.167 µM); in the assay on Streptococcus pneumoniae [4], 2 µg/mL (≈ 2.67 µM); in the assay on Staphylococcus aureus [5] it was greater than 64 µg/mL; against Streptococcus pneumoniae [6] it was greater than 8 µg/mL. Besides, the MIC against Streptococcus pneumoniae [7] was 0.015 µg/mL (≈ 0.0201 µM); with Streptococcus pneumoniae [8], greater than 16 µg/mL.
